Laboratory results reported in ChEMBL document CHEMBL4477216, “Discovery and Optimization of Small Molecule Splicing Modifiers of Survival Motor Neuron 2 as a Treatment for Spinal Muscular Atrophy” (J Med Chem, 2016).

Assays:
[1] = species on record: Homo sapiens; assay: Inhibition of mRNA splicing of SMN2 exon 7 in GM03813 fibroblasts derived from SMA patient assessed as compound concentration required to increase SMN protein level by 1.5 times after 24 hrs by HTRF assay
[2] = Apparent permeability in human Caco2 cells; assay type: ADME, cell-based; conditions: Caco-2
Summary of the method: (§1)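 Bidirectional permeability was measured across a Caco-2 cell monolayer. Papp was reported, and efflux was expressed as the B-A/A-B ratio.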

[3] = Efflux ratio of apparent permeability from basolateral to apical over apical to basolateral side in human Caco2 cells; assay type: ADME, cell-based; conditions: Caco-2; summary of the method: as §1
[4] = Protein binding in human plasma; assay type: ADME, cell-free; conditions: read-out: PPB (converted)
[5] = AUC (0 to 6 hrs) in Sprague-Dawley rat at 10 mg/kg, po; assay type: ADME, organism-based; design: dose 10 mg/kg, time < 6 hr, route oral; conditions: in vivo
Summary of the method: (§2)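 Male Sprague-Dawley rats got a single oral 10 mg/kg dose as a suspension in 0.5% hydroxypropyl methylcellulose with 0.1% Tween-80. Plasma was sampled at several time points up to 6 h post dose to give AUC0-6h. Total brain concentration was taken at 6 h to give the brain/plasma ratio.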

[6] = Ratio of drug level in brain to plasma of Sprague-Dawley rat at 10 mg/kg, po measured at 6 hrs; assay type: ADME, organism-based; conditions: brain and plasma, read-out: BPR; summary of the method: as §2
[7] = AUC (0 to 24 hrs) in FVB.Cg-Tg(SMN2 delta 7 exon)4299Ahmb Tg(SMN2)89Ahmb Smn1tm1Msd/J mouse at 10 mg/kg, ip; assay type: ADME, organism-based; design: dose 10 mg/kg, time < 24 hr, route intraperitoneal; conditions: in vivo
Summary of the method: (§3)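 Single 10 mg/kg IP dose given on postnatal day 9 to neonatal mice. Vehicle was 100% DMSO solution (2.5 mL/kg). Plasma and brain drug levels were measured, giving plasma AUC0-24h and the brain/plasma ratio.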

[8] = Ratio of drug level in brain to plasma of FVB.Cg-Tg(SMN2 delta 7 exon)4299Ahmb Tg(SMN2)89Ahmb Smn1tm1Msd/J mouse at 10 mg/kg, ip; assay type: ADME, organism-based; conditions: brain and plasma, read-out: BPR; summary of the method: as §3
[9] = test system: Mus musculus; assay: In vivo inhibition of mRNA splicing of human SMN2 exon 7 in FVB.Cg-Tg(SMN2 delta 7 exon)4299Ahmb Tg(SMN2)89Ahmb Smn1tm1Msd/J mouse assessed as increase in SMN protein level in brain administered as ip qd on postnatal day 3 to day 9 by HTRF assay; assay type: functional, organism-based
Summary of the method: (§4)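 Homozygous Δ7 SMA mice were dosed IP once daily from PND3 to PND9 with compound or vehicle (100% DMSO solution, 2.5 mL/kg). Brain, spinal cord and quadriceps were homogenized in RIPA buffer with protease inhibitors. SMN was read by HTRF (anti-SMN d2 and Kryptate antibodies, overnight rt, 665/620 nm) and normalized to BCA total protein. Values are % change versus vehicle ±SD; 5-11 mice per group.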

[10] = test system: Mus musculus; assay: In vivo inhibition of mRNA splicing of human SMN2 exon 7 in FVB.Cg-Tg(SMN2 delta 7 exon)4299Ahmb Tg(SMN2)89Ahmb Smn1tm1Msd/J mouse assessed as increase in SMN protein level in spinal cord administered as ip qd on postnatal day 3 to day 9 by HTRF assay; assay type: functional, organism-based; summary of the method: as §4
[11] = test system: Mus musculus; assay: In vivo inhibition of mRNA splicing of human SMN2 exon 7 in FVB.Cg-Tg(SMN2 delta 7 exon)4299Ahmb Tg(SMN2)89Ahmb Smn1tm1Msd/J mouse assessed as increase in SMN protein level in quadriceps administered as ip qd on postnatal day 3 to day 9 by HTRF assay; assay type: functional, organism-based; summary of the method: as §4
[12] = test system: Mus musculus; assay: In vivo inhibition of mRNA splicing of human SMN2 exon 7 in po dosed FVB.Cg-Tg(SMN2 delta 7 exon)4299Ahmb Tg(SMN2)89Ahmb Smn1tm1Msd/J mouse assessed as increase in survival time administered as bid on postnatal day 24; assay type: functional, organism-based
Summary of the method: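 Δ7 SMA mice were dosed IP once daily from PND3 to PND23 with compound or vehicle in DMSO (2.5 mL/kg). From PND24 dosing was oral, twice daily, in 0.5% HPMC/0.1% Tween-80 at a higher daily dose. Survivors were counted daily to give median survival time and the fraction alive at study end.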

[13] = test system: Mus musculus; assay: In vivo inhibition of mRNA splicing of human SMN2 exon 7 in FVB.Cg-Tg(SMN2 delta 7 exon)4299Ahmb Tg(SMN2)89Ahmb Smn1tm1Msd/J mouse assessed as increase in SMN protein level in brain at 0.1 mg/kg, ip qd administered on postnatal day 3 to day 9 by HTRF assay relative to control; assay type: functional; design: scale not given: the % may be the effect or the level left; summary of the method: as §4
[14] = test system: Mus musculus; assay: In vivo inhibition of mRNA splicing of human SMN2 exon 7 in FVB.Cg-Tg(SMN2 delta 7 exon)4299Ahmb Tg(SMN2)89Ahmb Smn1tm1Msd/J mouse assessed as increase in SMN protein level in brain at 0.3 mg/kg, ip qd administered on postnatal day 3 to day 9 by HTRF assay relative to control; assay type: functional; design: scale not given: the % may be the effect or the level left; summary of the method: as §4
[15] = test system: Mus musculus; assay: In vivo inhibition of mRNA splicing of human SMN2 exon 7 in FVB.Cg-Tg(SMN2 delta 7 exon)4299Ahmb Tg(SMN2)89Ahmb Smn1tm1Msd/J mouse assessed as increase in SMN protein level in spinal cord at 0.1 mg/kg, ip qd administered on postnatal day 3 to day 9 by HTRF assay relative to control; assay type: functional; design: scale not given: the % may be the effect or the level left; summary of the method: as §4
[16] = test system: Mus musculus; assay: In vivo inhibition of mRNA splicing of human SMN2 exon 7 in FVB.Cg-Tg(SMN2 delta 7 exon)4299Ahmb Tg(SMN2)89Ahmb Smn1tm1Msd/J mouse assessed as increase in SMN protein level in spinal cord at 0.3 mg/kg, ip qd administered on postnatal day 3 to day 9 by HTRF assay relative to control; assay type: functional; design: scale not given: the % may be the effect or the level left; summary of the method: as §4
[17] = test system: Mus musculus; assay: In vivo inhibition of mRNA splicing of human SMN2 exon 7 in FVB.Cg-Tg(SMN2 delta 7 exon)4299Ahmb Tg(SMN2)89Ahmb Smn1tm1Msd/J mouse assessed as increase in SMN protein level in quadriceps at 0.1 mg/kg, ip qd administered on postnatal day 3 to day 9 by HTRF assay relative to control; assay type: functional; design: scale not given: the % may be the effect or the level left; summary of the method: as §4
[18] = test system: Mus musculus; assay: In vivo inhibition of mRNA splicing of human SMN2 exon 7 in FVB.Cg-Tg(SMN2 delta 7 exon)4299Ahmb Tg(SMN2)89Ahmb Smn1tm1Msd/J mouse assessed as increase in SMN protein level in quadriceps at 0.3 mg/kg, ip qd administered on postnatal day 3 to day 9 by HTRF assay relative to control; assay type: functional; design: scale not given: the % may be the effect or the level left; summary of the method: as §4
[19] = test system: Mus musculus; assay: In vivo inhibition of mRNA splicing of human SMN2 exon 7 in ip dosed FVB.Cg-Tg(SMN2 delta 7 exon)4299Ahmb Tg(SMN2)89Ahmb Smn1tm1Msd/J mouse assessed as increase in survival time administered as qd on postnatal day 3 to 23
[20] = test system: Mus musculus; assay: In vivo inhibition of mRNA splicing of human SMN2 exon 7 in FVB.Cg-Tg(SMN2 delta 7 exon)4299Ahmb Tg(SMN2)89Ahmb Smn1tm1Msd/J mouse assessed as median survival time at 0.3 mg/kg/day, ip administered on postnatal day 3 to day 23 (reference value: 14 days); assay type: functional

| SMILES | EC1.5 [1] | Papp [2] | efflux ratio [3] | fraction unbound [4] | AUC(0-t) at 6 h [5] | Kp at 6 h [6] | AUC(0-t) at 24 h [7] | Kp [8] | Activity [9] | Activity [10] | Activity [11] | Activity [12] | Activity [13] | Activity [14] | Activity [15] | Activity [16] | Activity [17] | Activity [18] | Activity [19] | MST [20] |
| --- | --- | --- | --- | --- | --- | --- | --- | --- | --- | --- | --- | --- | --- | --- | --- | --- | --- | --- | --- | --- |
| Cc1cn2nc(-c3cc(=O)n4cc(N5CCN(C)CC5)ccc4n3)cc2c(C)n1 | 160 nM | 7.5 ×10⁻⁶ cm/s | 1.7 | 0.2 | 2100 ng·h/mL | 1.6 | 6900 ng·h/mL | 2.9 | Dose-dependent effect | Dose-dependent effect | Dose-dependent effect | Dose-dependent effect | 43% | 61% | 26% | 67% | 6% | 33% | Dose-dependent effect |  |
| CCN1CCN(c2ccc3cc(-c4cn5cc(C)nc(C)c5n4)c(=O)oc3c2)C[C@@H]1C | 44 nM | 1.2 ×10⁻⁶ cm/s | 1.9 | 0.04 | 1100 ng·h/mL | 19 | 3600 ng·h/mL | 18 | Dose-dependent effect | Dose-dependent effect | Dose-dependent effect | Dose-dependent effect | 115% | 194% | 92% | 164% | 154% | 147% | Dose-dependent effect | >55 days |
| Cc1cn2cc(-c3cc4ccc(N5CCN(C)CC5)cc4c(=O)o3)nc2c(C)n1 |  | 1.2 ×10⁻⁶ cm/s | 1.3 | 0.07 | 790 ng·h/mL | 11 | 5000 ng·h/mL | 17 | Dose-dependent effect | Dose-dependent effect | Dose-dependent effect | Dose-dependent effect | 66% | 114% | 35% | 98% | 14% | 83% | Dose-dependent effect | >100 days |
